Measurements from ChEMBL document CHEMBL1128345, “Derivatives of 2-[[N-(Aminocarbonyl)-N-hydroxyamino]methyl]-1,4- benzodioxan as orally active 5-lipoxygenase inhibitors” (J Med Chem, 1995).
Several values for one entry are separate records, joined by “and”; a condition that tells them apart may be missing. Identical values can stand only once.

Experiments:
[1] = target: T1, Polyunsaturated fatty acid 5-lipoxygenase (Homo sapiens) (UniProt P09917); assay: Ex vivo inhibition of 5-lipoxygenase was determined by the measurement of A-23187-stimulated LTB4 production in dog blood at 24h, following intravenous administration at the dose of 1.0 mg/kg; type: functional, organism-based; set-up: dose 1 mg/kg; settings: Canis lupus familiaris, target entry is the homologue from another species
T1 sequence (whole entry): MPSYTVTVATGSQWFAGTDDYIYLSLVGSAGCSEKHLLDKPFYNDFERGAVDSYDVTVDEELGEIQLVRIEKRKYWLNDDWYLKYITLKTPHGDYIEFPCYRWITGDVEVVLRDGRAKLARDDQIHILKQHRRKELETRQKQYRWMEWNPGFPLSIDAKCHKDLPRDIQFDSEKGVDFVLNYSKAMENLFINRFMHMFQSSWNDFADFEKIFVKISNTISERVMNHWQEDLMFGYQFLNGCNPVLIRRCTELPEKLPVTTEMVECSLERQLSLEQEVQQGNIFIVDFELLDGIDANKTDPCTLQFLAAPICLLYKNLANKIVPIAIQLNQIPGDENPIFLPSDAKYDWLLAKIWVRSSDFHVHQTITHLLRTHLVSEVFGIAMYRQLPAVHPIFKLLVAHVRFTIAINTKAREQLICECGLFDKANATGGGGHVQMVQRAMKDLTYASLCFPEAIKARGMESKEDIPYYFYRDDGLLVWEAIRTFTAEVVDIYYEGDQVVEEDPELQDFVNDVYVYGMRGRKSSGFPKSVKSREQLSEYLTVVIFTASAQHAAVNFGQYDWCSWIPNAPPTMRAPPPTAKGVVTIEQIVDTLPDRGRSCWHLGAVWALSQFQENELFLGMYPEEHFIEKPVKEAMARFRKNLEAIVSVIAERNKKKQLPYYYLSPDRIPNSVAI
Summary of the method: (§1)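 Dogs received a single iv dose. Whole blood was sampled at the stated time after dosing and stimulated ex vivo with calcium ionophore A23187. LTB4 was quantitated by radioimmunoassay. Percent inhibition was calculated against each animal's pre-dose LTB4 value. One to three experiments were run per dose.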

[2] = target: T1, Polyunsaturated fatty acid 5-lipoxygenase (Homo sapiens); assay: Ex vivo inhibition of 5-lipoxygenase was determined by the measurement of A-23187-stimulated LTB4 production in dog blood at 6.0h, following intravenous administration at the dose of 1.0 mg/kg; type: functional, organism-based; set-up: dose 1 mg/kg; settings: Canis lupus familiaris, target entry is the homologue from another species; summary of the method: as §1
[3] = target: T1, Polyunsaturated fatty acid 5-lipoxygenase (Homo sapiens); assay: Ex vivo inhibition of 5-lipoxygenase was determined by the measurement of A-23187-stimulated LTB4 production in dog blood at 9.0h, following intravenous administration at the dose of 1.0 mg/kg; type: functional, organism-based; set-up: dose 1 mg/kg; settings: Canis lupus familiaris, target entry is the homologue from another species; summary of the method: as §1
[4] = target: T1, Polyunsaturated fatty acid 5-lipoxygenase (Homo sapiens); assay: Ex vivo inhibition of 5-lipoxygenase was determined by the measurement of A-23187-stimulated LTB4 production in dog blood at 0.08h, following intravenous administration at the dose of 1.0 mg/kg; type: functional, organism-based; set-up: dose 1 mg/kg; settings: Canis lupus familiaris, target entry is the homologue from another species; summary of the method: as §1
[5] = target: T1, Polyunsaturated fatty acid 5-lipoxygenase (Homo sapiens); assay: Ex vivo inhibition of 5-lipoxygenase was determined by the measurement of A-23187-stimulated LTB4 production in dog blood at 0.25h, following intravenous administration at the dose of 1.0 mg/kg; type: functional, organism-based; set-up: dose 1 mg/kg; settings: Canis lupus familiaris, target entry is the homologue from another species
Summary of the method: (§2)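 Dog ex vivo assay: compound given as a single iv dose. Whole blood drawn at set times after dosing was stimulated ex vivo with calcium ionophore A23187. LTB4 was quantitated by radioimmunoassay. Percent inhibition at each time point was calculated against the LTB4 value before dosing. n = 1–3 experiments per compound.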

[6] = target: T1, Polyunsaturated fatty acid 5-lipoxygenase (Homo sapiens); assay: Ex vivo inhibition of 5-lipoxygenase was determined by the measurement of A-23187-stimulated LTB4 production in dog blood at 0.5h, following intravenous administration at the dose of 1.0 mg/kg; type: functional, organism-based; set-up: dose 1 mg/kg; settings: Canis lupus familiaris, target entry is the homologue from another species; summary of the method: as §1
[7] = target: T1, Polyunsaturated fatty acid 5-lipoxygenase (Homo sapiens); assay: Ex vivo inhibition of 5-lipoxygenase was determined by the measurement of A-23187-stimulated LTB4 production in dog blood at 1.0h, following intravenous administration at the dose of 1.0 mg/kg; type: functional, organism-based; set-up: dose 1 mg/kg; settings: Canis lupus familiaris, target entry is the homologue from another species; summary of the method: as §1
[8] = Duration of action was defined as the period of time from maximum inhibition of A-23187-stimulated LTB4 formation to the time where 50% of maximum inhibition is reached
Summary of the method: (§3)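 Dogs got a single iv or oral dose. Whole blood was drawn at set times afterwards and stimulated ex vivo with the calcium ionophore A23187. LTB4 was measured by radioimmunoassay, and inhibition was taken as the change from the pre-dose LTB4 value. DA, the time from maximum inhibition to 50% of maximum, was read graphically from the plot of percent inhibition vs time.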

[9] = target: T1, Polyunsaturated fatty acid 5-lipoxygenase (Homo sapiens); assay: Ex vivo inhibition of 5-LO was determined by the measurement of A-23187-stimulated LTB4 production in dog blood at 24h, following intravenous administration at the dose of 1.0 mg/kg; type: functional, organism-based; set-up: dose 1 mg/kg; settings: Canis lupus familiaris, target entry is the homologue from another species; summary of the method: as §1
[10] = target: T1, Polyunsaturated fatty acid 5-lipoxygenase (Homo sapiens); assay: Ex vivo inhibition of 5-LO was determined by the measurement of A-23187-stimulated LTB4 production in dog blood at 6.0h, following intravenous administration at the dose of 1.0 mg/kg; type: functional, organism-based; set-up: dose 1 mg/kg; settings: Canis lupus familiaris, target entry is the homologue from another species; summary of the method: as §1
[11] = target: T1, Polyunsaturated fatty acid 5-lipoxygenase (Homo sapiens); assay: Ex vivo inhibition of 5-LO was determined by the measurement of A-23187-stimulated LTB4 production in dog blood at 9.0h, following intravenous administration at the dose of 1.0 mg/kg; type: functional, organism-based; set-up: dose 1 mg/kg; settings: Canis lupus familiaris, target entry is the homologue from another species; summary of the method: as §1
[12] = target: T1, Polyunsaturated fatty acid 5-lipoxygenase (Homo sapiens); assay: Ex vivo inhibition of 5-LO was determined by the measurement of A-23187-stimulated LTB4 production in dog blood at 0.08h, following intravenous administration at the dose of 1.0 mg/kg; type: functional, organism-based; set-up: dose 1 mg/kg; settings: Canis lupus familiaris, target entry is the homologue from another species; summary of the method: as §1
[13] = target: T1, Polyunsaturated fatty acid 5-lipoxygenase (Homo sapiens); assay: Ex vivo inhibition of 5-LO was determined by the measurement of A-23187-stimulated LTB4 production in dog blood at 0.25h, following intravenous administration at the dose of 1.0 mg/kg; type: functional, organism-based; set-up: dose 1 mg/kg; settings: Canis lupus familiaris, target entry is the homologue from another species; summary of the method: as §2
[14] = target: T1, Polyunsaturated fatty acid 5-lipoxygenase (Homo sapiens); assay: Ex vivo inhibition of 5-LO was determined by the measurement of A-23187-stimulated LTB4 production in dog blood at 0.5h, following intravenous administration at the dose of 1.0 mg/kg; type: functional, organism-based; set-up: dose 1 mg/kg; settings: Canis lupus familiaris, target entry is the homologue from another species; summary of the method: as §1
[15] = target: T1, Polyunsaturated fatty acid 5-lipoxygenase (Homo sapiens); assay: Ex vivo inhibition of 5-LO was determined by the measurement of A-23187-stimulated LTB4 production in dog blood at 1.0h, following intravenous administration at the dose of 1.0 mg/kg; type: functional, organism-based; set-up: dose 1 mg/kg; settings: Canis lupus familiaris, target entry is the homologue from another species; summary of the method: as §1
[16] = target: T1, Polyunsaturated fatty acid 5-lipoxygenase (Homo sapiens); assay: Ex vivo inhibition of 5-LO was determined by the measurement of A-23187-stimulated LTB4 production in dog blood at 3.0h, following intravenous administration at the dose of 1.0 mg/kg; type: functional, organism-based; set-up: dose 1 mg/kg; settings: Canis lupus familiaris, target entry is the homologue from another species; summary of the method: as §1
[17] = Duration of action of 5-LO was defined as the period of time from maximum inhibition of A-23187-stimulated LTB4 formation to the time where 50% of maximum inhibition is reached; summary of the method: as §3

Structure (SMILES)	inhibition [1] [%]	inhibition [2] [%]	inhibition [3]	inhibition [4] [%]	inhibition [5] [%]	inhibition [6] [%]	inhibition [7] [%]	Duration of action [8]	inhibition [9] [%]	inhibition [10] [%]	inhibition [11] [%]	inhibition [12] [%]	inhibition [13] [%]	inhibition [14] [%]	inhibition [15] [%]	inhibition [16] [%]	Duration of action [17] [h]
NC(=O)N(O)CC1COc2ccc(Oc3ccc(F)cc3)cc2O1 (stereo unspecified)	17	63	34% and 48%	94	98	94	92	8.2 h and 8.5 h									
NC(=O)N(O)C[C@@H]1COc2ccc(Oc3ccc(F)cc3)cc2O1				100	100	100	100	3.8 h and 3.7 h	0	15	0						
NC(=O)N(O)CC1COc2ccc(Oc3ccccc3)cc2O1 (stereo unspecified)	4	22	0%	100	100	100	100	4 h									
NC(=O)N(O)CC1COc2cc(Oc3ccccc3)ccc2O1 (stereo unspecified)								1.7 h	2	1	9	100	100	100	98	14	
CC(c1cc2ccccc2s1)N(O)C(N)=O (stereo unspecified) [ZILEUTON]	27	56	47%	96	94	91	87	8.5 h and 9.8 h									

Other lines, results leading:

inhibition [1] [%]	inhibition [2] [%]	inhibition [3]	inhibition [4] [%]	inhibition [5] [%]	inhibition [6] [%]	inhibition [7] [%]	Duration of action [8]	inhibition [9] [%]	inhibition [10] [%]	inhibition [11] [%]	inhibition [12] [%]	inhibition [13] [%]	inhibition [14] [%]	inhibition [15] [%]	inhibition [16] [%]	Duration of action [17] [h]	Structure (SMILES)
	0		100	100	64	45	0.7 h										CCCCNC(=O)N(O)CC1COc2ccccc2O1 (stereo unspecified)
0	0	9%	100	100	98	74	1.5 h										CNC(=O)N(O)CC1COc2ccc(Oc3ccccc3)cc2O1 (stereo unspecified)
																8.4	NC(=O)N(O)C[C@H]1COc2ccc(Oc3ccc(F)cc3)cc2O1
